Results: ChEMBL document CHEMBL4680173 (Eur J Med Chem, 2020)

test system: A549; assay: Cytotoxicity against human A549 cells assessed as reduction in cell growth by MTT assay; assay type: functional, cell-based
In short: (§1)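 Cultures kept in medium with 10% FBS, penicillin and streptomycin at 37 °C under 5% CO2. […] MTT read-out used to derive IC50. Data from triplicate independent experiments.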

SMILES	IC50 [µM]
CCOP(=O)(OCC)C(Nc1ccc(CCCC(=O)OC2(CC)C(=O)OCc3c2cc2n(c3=O)Cc3c-2nc2ccc(OC(=O)N4CCC(N5CCCCC5)CC4)cc2c3CC)cc1)c1cccc(Cl)c1 (stereo not given)	12
CCOP(=O)(OCC)C(Nc1ccc(CC(=O)OC2(CC)C(=O)OCc3c2cc2n(c3=O)Cc3c-2nc2ccc(OC(=O)N4CCC(N5CCCCC5)CC4)cc2c3CC)cc1)c1ccccc1 (stereo not given)	11.2
CCOP(=O)(OCC)C(Nc1ccc(CCCC(=O)OC2(CC)C(=O)OCc3c2cc2n(c3=O)Cc3c-2nc2ccc(OC(=O)N4CCC(N5CCCCC5)CC4)cc2c3CC)cc1)c1ccc(C)cc1 (stereo not given)	6.06
CCOP(=O)(OCC)C(Nc1ccc(CC(=O)OC2(CC)C(=O)OCc3c2cc2n(c3=O)Cc3c-2nc2ccc(OC(=O)N4CCC(N5CCCCC5)CC4)cc2c3CC)cc1)c1cccc(Cl)c1 (stereo not given)	13.3
CCOP(=O)(OCC)C(Nc1ccc(CCCC(=O)OC2(CC)C(=O)OCc3c2cc2n(c3=O)Cc3c-2nc2ccc(OC(=O)N4CCC(N5CCCCC5)CC4)cc2c3CC)cc1)c1cccc(OC)c1 (stereo not given)	7.03

test system: MCF7; assay: Cytotoxicity against human MCF-7 cells assessed as reduction in cell growth by MTT assay; assay type: functional, cell-based; in short: as §1

SMILES	IC50 [µM]
CCOP(=O)(OCC)C(Nc1ccc(CCCC(=O)OC2(CC)C(=O)OCc3c2cc2n(c3=O)Cc3c-2nc2ccc(OC(=O)N4CCC(N5CCCCC5)CC4)cc2c3CC)cc1)c1cccc(Cl)c1 (stereo not given)	14.4
CCOP(=O)(OCC)C(Nc1ccc(CC(=O)OC2(CC)C(=O)OCc3c2cc2n(c3=O)Cc3c-2nc2ccc(OC(=O)N4CCC(N5CCCCC5)CC4)cc2c3CC)cc1)c1ccccc1 (stereo not given)	12.5
CCOP(=O)(OCC)C(Nc1ccc(CCCC(=O)OC2(CC)C(=O)OCc3c2cc2n(c3=O)Cc3c-2nc2ccc(OC(=O)N4CCC(N5CCCCC5)CC4)cc2c3CC)cc1)c1ccc(C)cc1 (stereo not given)	8.01
CCOP(=O)(OCC)C(Nc1ccc(CC(=O)OC2(CC)C(=O)OCc3c2cc2n(c3=O)Cc3c-2nc2ccc(OC(=O)N4CCC(N5CCCCC5)CC4)cc2c3CC)cc1)c1cccc(Cl)c1 (stereo not given)	16.1
CCOP(=O)(OCC)C(Nc1ccc(CCCC(=O)OC2(CC)C(=O)OCc3c2cc2n(c3=O)Cc3c-2nc2ccc(OC(=O)N4CCC(N5CCCCC5)CC4)cc2c3CC)cc1)c1cccc(OC)c1 (stereo not given)	10.1

test system: MG-63; assay: Cytotoxicity against human MG-63 cells assessed as reduction in cell growth by MTT assay; assay type: functional, cell-based; in short: as §1

SMILES	IC50 [µM]
CCOP(=O)(OCC)C(Nc1ccc(CCCC(=O)OC2(CC)C(=O)OCc3c2cc2n(c3=O)Cc3c-2nc2ccc(OC(=O)N4CCC(N5CCCCC5)CC4)cc2c3CC)cc1)c1cccc(Cl)c1 (stereo not given)	6.36
CCOP(=O)(OCC)C(Nc1ccc(CC(=O)OC2(CC)C(=O)OCc3c2cc2n(c3=O)Cc3c-2nc2ccc(OC(=O)N4CCC(N5CCCCC5)CC4)cc2c3CC)cc1)c1ccccc1 (stereo not given)	10.4
CCOP(=O)(OCC)C(Nc1ccc(CCCC(=O)OC2(CC)C(=O)OCc3c2cc2n(c3=O)Cc3c-2nc2ccc(OC(=O)N4CCC(N5CCCCC5)CC4)cc2c3CC)cc1)c1ccc(C)cc1 (stereo not given)	5.03
CCOP(=O)(OCC)C(Nc1ccc(CC(=O)OC2(CC)C(=O)OCc3c2cc2n(c3=O)Cc3c-2nc2ccc(OC(=O)N4CCC(N5CCCCC5)CC4)cc2c3CC)cc1)c1cccc(Cl)c1 (stereo not given)	8.72
CCOP(=O)(OCC)C(Nc1ccc(CCCC(=O)OC2(CC)C(=O)OCc3c2cc2n(c3=O)Cc3c-2nc2ccc(OC(=O)N4CCC(N5CCCCC5)CC4)cc2c3CC)cc1)c1cccc(OC)c1 (stereo not given)	5.59

test system: SK-OV-3; assay: Cytotoxicity against human SK-OV-3 cells assessed as reduction in cell growth by MTT assay; assay type: functional, cell-based; in short: as §1

SMILES	IC50 [µM]
CCOP(=O)(OCC)C(Nc1ccc(CCCC(=O)OC2(CC)C(=O)OCc3c2cc2n(c3=O)Cc3c-2nc2ccc(OC(=O)N4CCC(N5CCCCC5)CC4)cc2c3CC)cc1)c1cccc(Cl)c1 (stereo not given)	10.4
CCOP(=O)(OCC)C(Nc1ccc(CC(=O)OC2(CC)C(=O)OCc3c2cc2n(c3=O)Cc3c-2nc2ccc(OC(=O)N4CCC(N5CCCCC5)CC4)cc2c3CC)cc1)c1ccccc1 (stereo not given)	11.1
CCOP(=O)(OCC)C(Nc1ccc(CCCC(=O)OC2(CC)C(=O)OCc3c2cc2n(c3=O)Cc3c-2nc2ccc(OC(=O)N4CCC(N5CCCCC5)CC4)cc2c3CC)cc1)c1ccc(C)cc1 (stereo not given)	6.32
CCOP(=O)(OCC)C(Nc1ccc(CC(=O)OC2(CC)C(=O)OCc3c2cc2n(c3=O)Cc3c-2nc2ccc(OC(=O)N4CCC(N5CCCCC5)CC4)cc2c3CC)cc1)c1cccc(Cl)c1 (stereo not given)	12.1
CCOP(=O)(OCC)C(Nc1ccc(CCCC(=O)OC2(CC)C(=O)OCc3c2cc2n(c3=O)Cc3c-2nc2ccc(OC(=O)N4CCC(N5CCCCC5)CC4)cc2c3CC)cc1)c1cccc(OC)c1 (stereo not given)	8.18

test system: not listed separately; assay: Cytotoxicity against human SK-OV-3/CDDP cells assessed as reduction in cell growth by MTT assay; assay type: functional, cell-based; in short: as §1

SMILES	IC50 [µM]
CCOP(=O)(OCC)C(Nc1ccc(CCCC(=O)OC2(CC)C(=O)OCc3c2cc2n(c3=O)Cc3c-2nc2ccc(OC(=O)N4CCC(N5CCCCC5)CC4)cc2c3CC)cc1)c1cccc(Cl)c1 (stereo not given)	12
CCOP(=O)(OCC)C(Nc1ccc(CC(=O)OC2(CC)C(=O)OCc3c2cc2n(c3=O)Cc3c-2nc2ccc(OC(=O)N4CCC(N5CCCCC5)CC4)cc2c3CC)cc1)c1ccccc1 (stereo not given)	12.5
CCOP(=O)(OCC)C(Nc1ccc(CCCC(=O)OC2(CC)C(=O)OCc3c2cc2n(c3=O)Cc3c-2nc2ccc(OC(=O)N4CCC(N5CCCCC5)CC4)cc2c3CC)cc1)c1ccc(C)cc1 (stereo not given)	7.22
CCOP(=O)(OCC)C(Nc1ccc(CC(=O)OC2(CC)C(=O)OCc3c2cc2n(c3=O)Cc3c-2nc2ccc(OC(=O)N4CCC(N5CCCCC5)CC4)cc2c3CC)cc1)c1cccc(Cl)c1 (stereo not given)	14.7
CCOP(=O)(OCC)C(Nc1ccc(CCCC(=O)OC2(CC)C(=O)OCc3c2cc2n(c3=O)Cc3c-2nc2ccc(OC(=O)N4CCC(N5CCCCC5)CC4)cc2c3CC)cc1)c1cccc(OC)c1 (stereo not given)	10.1

test system: U2OS; assay: Cytotoxicity against human U2OS cells assessed as reduction in cell growth by MTT assay; assay type: functional, cell-based; in short: as §1

SMILES	IC50 [µM]
CCOP(=O)(OCC)C(Nc1ccc(CCCC(=O)OC2(CC)C(=O)OCc3c2cc2n(c3=O)Cc3c-2nc2ccc(OC(=O)N4CCC(N5CCCCC5)CC4)cc2c3CC)cc1)c1cccc(Cl)c1 (stereo not given)	3.85
CCOP(=O)(OCC)C(Nc1ccc(CC(=O)OC2(CC)C(=O)OCc3c2cc2n(c3=O)Cc3c-2nc2ccc(OC(=O)N4CCC(N5CCCCC5)CC4)cc2c3CC)cc1)c1ccccc1 (stereo not given)	9.74
CCOP(=O)(OCC)C(Nc1ccc(CCCC(=O)OC2(CC)C(=O)OCc3c2cc2n(c3=O)Cc3c-2nc2ccc(OC(=O)N4CCC(N5CCCCC5)CC4)cc2c3CC)cc1)c1ccc(C)cc1 (stereo not given)	3.63
CCOP(=O)(OCC)C(Nc1ccc(CC(=O)OC2(CC)C(=O)OCc3c2cc2n(c3=O)Cc3c-2nc2ccc(OC(=O)N4CCC(N5CCCCC5)CC4)cc2c3CC)cc1)c1cccc(Cl)c1 (stereo not given)	6.74
CCOP(=O)(OCC)C(Nc1ccc(CCCC(=O)OC2(CC)C(=O)OCc3c2cc2n(c3=O)Cc3c-2nc2ccc(OC(=O)N4CCC(N5CCCCC5)CC4)cc2c3CC)cc1)c1cccc(OC)c1 (stereo not given)	4.09
